NOD2 RIPK2 PPI – NOD2-RIPK2 binding disruptors in cells, primary screen, fluorescence, CHO cells, BLA complementation; Receptor-interacting serine/threonine-protein kinase 2 (Homo sapiens), O43353; CCF4 ratio; inhibition, % at 4.98 µM; 360,000 tested, 0.38% active; in the data active = inhibition above about 21%
UPR CHOP act – activators of apoptotic CHOP UPR arm, primary screen, cell-based, CHO-CHOP luciferase reporter, luminescence, uHTS; AID 449763, 2010; 330,000 tested, 0.34% active; UPR activation; percent of tunicamycin response over DMSO baseline; activation, % at 10 µM;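 active = at 10 µM dose, activation of 40% or more, normalized to positive control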
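Material: CHO-CHOP cells, stable luciferase reporter of PERK-eIF2a-CHOP signalling; quantity: 500 reporter cells seeded per well; buffer or medium: F12 medium containing 10% fetal bovine serum; compound: one dose, 10 µM in 0.5% DMSO; incubation: 6 h compound treatment, 37 °C; measured by: Steady-Glo luciferase luminescence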
TLR4-MyD88 BLA – inhibitors of TLR4-MyD88 association in cells, primary screen, cell-based, HeLa CL3-4, BLA complementation, FRET ratio; Toll-like receptor 4 (Homo sapiens) + Myeloid differentiation primary response protein …; HeLa CL3-4 TLR4/MyD88 BLA complementation; inhibition, % at 8.4 µM; 200,000 tested, 0.18% active; in the data active = inhibition above about 25%
Target sequence (O00206 whole entry, looked up): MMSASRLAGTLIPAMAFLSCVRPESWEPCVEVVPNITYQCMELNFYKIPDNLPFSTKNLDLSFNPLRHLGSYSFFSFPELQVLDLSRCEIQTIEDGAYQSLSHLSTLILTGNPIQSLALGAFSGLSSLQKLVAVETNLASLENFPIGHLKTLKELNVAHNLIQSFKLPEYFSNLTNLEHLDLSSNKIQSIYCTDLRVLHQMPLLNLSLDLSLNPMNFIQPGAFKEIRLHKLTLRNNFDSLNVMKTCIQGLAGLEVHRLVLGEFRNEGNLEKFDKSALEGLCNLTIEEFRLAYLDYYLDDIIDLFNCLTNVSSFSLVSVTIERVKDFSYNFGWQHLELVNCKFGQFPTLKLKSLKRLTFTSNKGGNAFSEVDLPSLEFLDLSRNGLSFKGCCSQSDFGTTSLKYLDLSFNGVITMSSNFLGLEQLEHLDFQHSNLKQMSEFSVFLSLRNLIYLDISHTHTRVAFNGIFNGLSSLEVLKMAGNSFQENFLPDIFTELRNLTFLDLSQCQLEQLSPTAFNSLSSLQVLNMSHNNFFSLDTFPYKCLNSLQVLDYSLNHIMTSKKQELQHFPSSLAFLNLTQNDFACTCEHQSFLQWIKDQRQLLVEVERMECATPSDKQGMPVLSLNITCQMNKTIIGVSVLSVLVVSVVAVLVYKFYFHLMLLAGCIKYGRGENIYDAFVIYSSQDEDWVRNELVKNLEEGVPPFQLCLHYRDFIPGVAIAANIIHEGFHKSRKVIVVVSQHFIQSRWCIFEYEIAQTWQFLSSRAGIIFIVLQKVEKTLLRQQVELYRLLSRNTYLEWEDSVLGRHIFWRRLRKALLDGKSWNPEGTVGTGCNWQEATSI
Target sequence (Q99836 whole entry, looked up): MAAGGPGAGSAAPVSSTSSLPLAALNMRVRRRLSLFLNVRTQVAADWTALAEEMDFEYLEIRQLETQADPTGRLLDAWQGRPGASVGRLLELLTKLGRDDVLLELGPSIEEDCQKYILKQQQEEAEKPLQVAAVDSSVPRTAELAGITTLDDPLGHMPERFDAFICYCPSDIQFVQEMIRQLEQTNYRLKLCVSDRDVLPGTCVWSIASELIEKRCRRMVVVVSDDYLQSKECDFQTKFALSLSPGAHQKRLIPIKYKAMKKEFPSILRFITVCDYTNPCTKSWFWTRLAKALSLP
CHOP inh – inhibitors of CHOP promoter induction, primary screen, cell-based, unfolded protein response, luciferase reporter. CHO-K1 CHOP-promoter luciferase, tunicamycin-induced, 15-18 h. inhibition, % at 10 µM. 220,000 tested, 3.8% active;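 active = compounds that reduced the stress-induced luciferase reporter signal by more than about 70% of percent inhibition, limit read from the data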
XBP1 UPR activ – activators of adaptive XBP1 UPR arm, primary screen, cell-based, CHO-XBP1 luciferase reporter, luminescence, uHTS. IRE1-XBP1 UPR activation; percent of tunicamycin response, DMSO as zero. activation, % at 20 µM. 330,000 tested, 0.33% active;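 active = versus positive control, 20 µM dose yields 30% or more activation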
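Assay system: CHO-XBP1 luciferase reporter cells; Schedule: 6 h treatment, 37 °C; Detection: glow luminescence from Steady-Glo reagent; Benchmarks: high control tunicamycin 10 µg/mL final, low control DMSO vehicle only.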
TLR9-MyD88 inh – inhibitors of TLR9-MyD88 association in cells, primary screen, cell-based, CHO, BLA complementation, fluorescence. CCF4 FRET ratio. inhibition, % at 4.98 µM. 340,000 tested, 0.21% active;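 active = inhibition above the mean over all tested compounds plus 3 SD, cut at about 21% in these data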
CHOP inh conf – retest of CHOP induction inhibitors, confirmation, cell-based. shares compounds with CHOP inh. CHO-CHOP promoter luciferase reporter, tunicamycin-induced, luminescence. inhibition, % at 10 µM. 2,100 tested, 45% active. AID 504437, 2011;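 active = mean of three repeat readings of reporter signal inhibition above a set limit, cut at about 70% in these data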
UPR CHOP confirm – activators of apoptotic CHOP UPR arm, confirmation, cell-based, CHO-CHOP luciferase reporter, single concentration. shares compounds with UPR CHOP act. CHO-CHOP cells, CHOP-luciferase reporter luminescence; percent of tunicamycin response, DMSO as zero. activation, % at 10 µM. 1,000 tested, 64% active; in the data active = activation above about 33%
UPR XBP1 confirm – IRE1-XBP1 UPR arm activators, confirmation, cell-based, CHO-XBP1 luciferase reporter, luminescence, single concentration | shares compounds with XBP1 UPR activ | activation, % at 20 µM | 1,000 tested, 63% active | AID 485299, 2010;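 active = reporter signal at least 30% of the positive control's activation in two or more of four replicate wells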
TLR9-MyD88 conf – TLR9-MyD88 association inhibitors, retest, confirmation, cell-based, CHO, BLA complementation, fluorescence, triplicate. shares compounds with TLR9-MyD88 inh. CCF4 FRET ratio. inhibition, % at 4.98 µM. 680 tested, 51% active;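 active = mean inhibition across three repeats above about 21% taken from the earlier screen, limit read from the data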;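 note: blue over green emission ratio reports constitutive TLR9 MyD88 association via BLA complementation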
BLA counter-1 – beta-lactamase reporter inhibitors in CHO cells, artefact control for TLR9-MyD88 binding inhibitor project, cell-based, fluorescence; shares compounds with TLR9-MyD88 inh; CHO-BLA cells, CCF4 FRET ratio, BLA reporter; inhibition, % at 4.98 µM; 680 tested, 7% active; AID 540251, 2011;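 active = mean inhibition above a 50% cutoff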;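 note: counterscreen of TLR9-MyD88 hits on CMV-driven BLA in CHO-K1 cells; higher means less blue over green ratio so more BLA blockade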
TLR9 CHO tox – CHO cell viability loss – luminescence, single concentration, cytotoxicity control for TLR9-MyD88 binding inhibitor project; shares compounds with TLR9-MyD88 inh; inhibition, % at 4.98 µM; 680 tested, 39% active; AID 588336, 2011; TLR9-MyD88 CHO cells cytotoxicity; in the data active = inhibition above about 11%
NOD2-RIPK2 conf – NOD2-RIPK2 binding disruptors, retest, confirmation, fluorescence, CHO cells, BLA complementation, triplicate | shares compounds with NOD2 RIPK2 PPI | CCF4 FRET | inhibition, % at 4.98 µM | 1,200 tested, 70% active | AID 624370, 2012;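 active = mean inhibition across replicates above a set limit taken from the earlier primary screen, cut at about 21% in these data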
BLA counter-2 – hits BLA reporter in NOD2-RIPK2 inhibitor counterscreen; shares compounds with NOD2 RIPK2 PPI; CHO BLA reporter, CCF4 FRET ratio; inhibition, % at 4.98 µM; 1,200 tested, 57% active; AID 624371;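 active = mean inhibition above the low-control mean inhibition plus three low-control SD, cut at about 11% in these data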
Numbers stand for hits; - = inactive; . = no result shown. The full list was thinned out, with hits kept by preference.

SMILES	NOD2 RIPK2 PPI	UPR CHOP act	TLR4-MyD88 BLA	CHOP inh	XBP1 UPR activ	TLR9-MyD88 inh	UPR CHOP confirm	others
O=C(c1cc(Cl)cc(Cl)c1)N1Cc2ccccc2-n2nncc2C1	-	.	.	.	.	-	.
O=c1[nH]c(=O)n(-c2cccc(Cl)c2)c(O)c1/C=N/c1ccccn1	-	-	-	-	-	-	.
CCN1CCC(N(C)C2CCCCC2)CC1	-	-	.	.	-	-	.
O=C1NC(=O)N(c2ccccc2)C(=O)/C1=C\C=C\c1ccccc1	-	174.7	.	80.9	-	.	63.5
CCOC(=O)C1(c2ccccc2)CCN(CC(=O)c2ccc(NC(C)=O)cc2)CC1	-	.	.	.	.	-	.
O=C1NC(=S)NC(=O)C1=Cc1ccc(Br)s1	-	71.7	.	.	-	-	118.7
N=Cc1c(O)n(-c2cccc(Cl)c2)c(=O)[nH]c1=O	-	40.1	-	-	-	-	-
CC(C)N1CC=C(c2c[nH]c3ccccc23)CC1	-	-	-	-	48.2	-	.	UPR XBP1 confirm=-
CCOc1ccc(N2C(=O)/C(=C/c3ccco3)C(=O)NC2=S)cc1	-	-	.	.	-	-	.
O=c1c2ccccc2nc(/C=C/c2ccc([N+](=O)[O-])o2)n1-c1ccc(O)cc1	-	93.6	-	-	-	.	37.4
Cc1ccc(-c2cc(-c3ccc(C)cc3)[n+](-c3ccccc3)c(-c3ccc(C)cc3)c2)cc1	-	54.7	.	.	-	-	69.0
Cc1ccc(-c2cc(-c3ccccc3)cc(-c3ccccc3)[n+]2-c2ccccc2)cc1	-	-	.	.	-	-	.
c1cc(OCCN2CC2)ccn1	-	.	.	.	.	-	.
CCCCCc1nc2ccccc2c(=O)n1-c1ccccc1[N+](=O)[O-]	-	-	-	-	-	-	.
Cc1cc(C)c(N=Cc2c(O)[nH]c(=O)[nH]c2=O)c(C)c1	-	-	.	.	-	-	.
CCc1ccc(N2C(=O)NC(=O)/C(=C\C=C\c3ccco3)C2=O)cc1	-	166.8	.	108.2	-	-	228.9
Cn1cccc1/C=C1/C(=O)NC(=S)N(Cc2ccc(F)cc2)C1=O	-	-	.	-	-	-	.
CN1C2CCC1/C(=C/c1ccccn1)C(=O)/C2=C\c1ccccn1	30.1	.	-	107.7	.	23.9	.	CHOP inh conf=111.1;TLR9-MyD88 conf=-;BLA counter-1=-;TLR9 CHO tox=99.4;NOD2-RIPK2 conf=41.5;BLA counter-2=-
CN(C(=O)Cc1ccc(Cl)c(Cl)c1)C(CN1CCCC1)c1cccc(OCC(=O)O)c1 (configuration not stated)	-	-	.	-	-	23.3	.	TLR9-MyD88 conf=-;BLA counter-1=-;TLR9 CHO tox=-
CCCCCc1nc2c(c(=O)c3ccccc3n2C)c(=O)n1C1CCCCCC1	-	-	-	102.9	61.2	-	.	UPR XBP1 confirm=46.1
C[C@]1(O)CCC2C3CC[C@H]4C[C@@H](OC(=O)[C@@H](N)CCCCN)CC[C@]4(C)C3CC[C@@]21C (some centres not stated)	-	.	.	.	.	-	.
COC(=O)C1=C(c2c(C)noc2C)C[C@@H]2CC[C@H]1N2C(=O)NC1CCCCC1	-	-	.	.	-	-	.
Cc1cc(N(CCCl)CCCl)ccc1C=Cc1ccncn1	40.3	.	.	.	.	31.8	.	TLR9-MyD88 conf=-;BLA counter-1=-;TLR9 CHO tox=-;NOD2-RIPK2 conf=25.9;BLA counter-2=31.1
CSCCC(c1nnnn1-c1ccc2c(c1)OCCO2)N1CCC(n2c(=O)[nH]c3ccccc32)CC1 (configuration not stated)	-	.	.	.	.	.	.
N#Cc1ccc(/C=C/C(=O)O)cc1	-	-	.	-	-	-	.
SMILES	NOD2 RIPK2 PPI	UPR CHOP act	TLR4-MyD88 BLA	CHOP inh	XBP1 UPR activ	TLR9-MyD88 inh	UPR CHOP confirm	others
CCN(CC)c1ccc(N=Cc2c(O)n(-c3ccc(Cl)cc3)c(=O)[nH]c2=O)cc1	-	-	-	-	166.9	-	.	UPR XBP1 confirm=48.3
Cc1ccc(N2C(=O)NC(=O)/C(=C/C=C/c3ccco3)C2=O)cc1	-	168.3	-	101.5	-	-	119.0
C=C1C(=O)O[C@@H]2C[C@@H](C)[C@H]3C=CC(=O)[C@]3(O)C[C@@H]12	-	60.5	.	-	-	-	-
C=C(C)[C@@]12OC3(c4ccccc4)O[C@@H]1C1[C@@H]4O[C@]4(CO)[C@@H](O)[C@]4(O)C(=O)C(C)=C[C@H]4[C@@]1(O3)[C@H](C)[C@H]2OC(=O)/C=C/C=C/c1ccccc1 (some centres not stated)	-	-	.	.	47.0	-	.	UPR XBP1 confirm=60.9
CN1C(=O)/C(=C\c2ccc(Br)s2)C(=O)NC1=S	-	.	.	.	.	-	.
Cc1cccc(-n2c(/C=C/c3ccc([N+](=O)[O-])o3)nc3ccccc3c2=O)c1	-	42.9	-	-	-	-	36.9
CCOC(=O)c1cncn1[C@H](C)c1ccccc1	.	-	.	-	-	.	.
